Assay results taken from PMC3480690 (The Open Medicinal Chemistry Journal, 2012).

Test system: MCF-7 cells
Test: MTT assay, cytotoxicity on MCF-7 cells
Type: cell-based
Conditions: Homo sapiens, MCF7, 24 h, read-out: MTT assay IC50
Procedure, shortened: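 Human breast cancer MCF-7 cells grown in DMEM with 10% FBS, penicillin and streptomycin at 37°C, 5% CO2. 10000 cells per well were seeded, cultured overnight, then exposed to test compound (1-200 µM) for 24 h. MTT at 0.5 mg/ml final was added for 3 h at 37°C. Formazan was dissolved in DMSO and read at 545 nm (630 nm reference). IC50 was taken from concentration-growth inhibition curves.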

Cc1ccc(-c2cc(C(F)(F)F)nn2-c2ccc(S(N)(=O)=O)cc2)cc1 [Celecoxib]
IC50: 87.7 µM
